# The source made the active and inactive calls. The calls are words filed in the database; no cut-off is given here.
# Legend:
# CWR22R = experiment: (§1) Cytotoxicity against human CWR22Rv1 cells assessed as cell death at 25 uM after 24 hrs by propidium iodide staining-based FACS analysis; assay type: functional
# Summary of the method: (§2)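 CWR22Rv1 cells seeded at 300,000/well in RPMI 1640 with 10% FBS, 2.5 mM L-glutamine and penicillin-streptomycin at 37 °C, 5% CO2, then switched to serum-free RPMI overnight. Compounds from DMSO stock diluted in serum-free RPMI, applied in triplicate. After treatment, cells trypsinized, fixed in 70% ethanol, RNase-treated (5 μg/mL), stained with propidium iodide (50 μg/mL), DNA content read by flow cytometry.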
# PC-3 [1] = experiment: Antitumor activity against human PC3 cells xenografted in athymic BALB/c nude mouse assessed as reduction in tumor volume at 10 mg/kg, ip qd administered every other day for 24 days measured on day 15; assay type: functional, organism-based; parameters: dose 10 mg/kg
# Summary of the method: (§3)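 Male athymic nude mice (18–22 g) given 3 × 10^6 PC3 cells subcutaneously in right axillary region; randomized one week later into four groups of 6. Compound from DMSO stock diluted in PEG 400/PBS (1:1), given ip once every other day; vehicle control group. Tumor size by caliper, volume = length × width × height/2. One-way ANOVA or ANOVA on ranks with Tukey/Dunn post hoc; mean ± S.E.M.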
# hERG (KCNH2) [2] = biological target: T1, hERG (KCNH2) (Homo sapiens, UniProt Q12809); experiment: Displacement of [35S]MK-0499 from human ERG at 1 uM after >90 mins by scintillation counting; conditions: probe [35S]MK-0499
# T1 sequence (Q12809 whole entry): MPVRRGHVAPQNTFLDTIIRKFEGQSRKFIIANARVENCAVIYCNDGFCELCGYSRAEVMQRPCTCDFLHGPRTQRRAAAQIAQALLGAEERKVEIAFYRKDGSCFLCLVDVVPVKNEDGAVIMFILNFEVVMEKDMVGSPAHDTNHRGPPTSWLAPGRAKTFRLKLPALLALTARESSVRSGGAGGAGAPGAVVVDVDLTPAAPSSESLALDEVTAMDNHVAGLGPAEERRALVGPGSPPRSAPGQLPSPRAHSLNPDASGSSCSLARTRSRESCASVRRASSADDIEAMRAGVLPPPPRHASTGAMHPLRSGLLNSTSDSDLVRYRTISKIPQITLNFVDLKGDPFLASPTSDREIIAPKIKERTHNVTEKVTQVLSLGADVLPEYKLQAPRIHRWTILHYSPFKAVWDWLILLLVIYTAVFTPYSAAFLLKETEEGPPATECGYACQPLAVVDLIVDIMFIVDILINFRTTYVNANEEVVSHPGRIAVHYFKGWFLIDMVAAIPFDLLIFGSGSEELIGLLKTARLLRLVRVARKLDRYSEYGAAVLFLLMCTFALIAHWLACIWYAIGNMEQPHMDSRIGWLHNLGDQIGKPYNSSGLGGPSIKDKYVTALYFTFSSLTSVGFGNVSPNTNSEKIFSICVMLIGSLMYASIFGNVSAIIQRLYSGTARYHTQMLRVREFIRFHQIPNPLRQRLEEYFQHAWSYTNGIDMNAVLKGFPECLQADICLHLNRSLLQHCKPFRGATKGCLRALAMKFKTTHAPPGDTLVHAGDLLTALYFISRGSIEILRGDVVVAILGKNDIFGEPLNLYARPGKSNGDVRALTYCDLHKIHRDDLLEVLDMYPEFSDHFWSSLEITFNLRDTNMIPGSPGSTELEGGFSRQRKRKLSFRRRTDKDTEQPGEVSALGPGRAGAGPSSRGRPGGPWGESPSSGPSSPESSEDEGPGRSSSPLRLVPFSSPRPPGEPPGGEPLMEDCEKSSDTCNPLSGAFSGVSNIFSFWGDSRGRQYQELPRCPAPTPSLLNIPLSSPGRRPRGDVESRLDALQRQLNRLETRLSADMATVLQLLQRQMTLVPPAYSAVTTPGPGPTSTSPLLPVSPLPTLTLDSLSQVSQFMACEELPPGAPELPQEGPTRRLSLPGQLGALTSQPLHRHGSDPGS
# Summary of the method: (§4)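 Binding to membranes from HEK-293 cells stably expressing hERG, with 0.05 nM [35S]MK-499 in NaCl/KCl/HEPES buffer pH 7.4 with Mg2+ and Ca2+, 25 °C for >90 min. Filtered on BSA-presoaked GF/C plates, then scintillation counted. Five-point half-log titration, 0.3–30 μM. Percent inhibition relative to no-competitor control and 1 μM unlabeled MK-499; triplicate.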
# [3] = biological target: Sodium channel protein type 9 subunit alpha (Homo sapiens, UniProt Q15858); experiment: Inhibition of human voltage-gated sodium channel 1.7 expressed in HEK293 cells assessed as changes in membranre potential after 45 mins by FRET analysis
# Sodium channel protein type 9 subunit alpha, sequence (Q15858 whole entry): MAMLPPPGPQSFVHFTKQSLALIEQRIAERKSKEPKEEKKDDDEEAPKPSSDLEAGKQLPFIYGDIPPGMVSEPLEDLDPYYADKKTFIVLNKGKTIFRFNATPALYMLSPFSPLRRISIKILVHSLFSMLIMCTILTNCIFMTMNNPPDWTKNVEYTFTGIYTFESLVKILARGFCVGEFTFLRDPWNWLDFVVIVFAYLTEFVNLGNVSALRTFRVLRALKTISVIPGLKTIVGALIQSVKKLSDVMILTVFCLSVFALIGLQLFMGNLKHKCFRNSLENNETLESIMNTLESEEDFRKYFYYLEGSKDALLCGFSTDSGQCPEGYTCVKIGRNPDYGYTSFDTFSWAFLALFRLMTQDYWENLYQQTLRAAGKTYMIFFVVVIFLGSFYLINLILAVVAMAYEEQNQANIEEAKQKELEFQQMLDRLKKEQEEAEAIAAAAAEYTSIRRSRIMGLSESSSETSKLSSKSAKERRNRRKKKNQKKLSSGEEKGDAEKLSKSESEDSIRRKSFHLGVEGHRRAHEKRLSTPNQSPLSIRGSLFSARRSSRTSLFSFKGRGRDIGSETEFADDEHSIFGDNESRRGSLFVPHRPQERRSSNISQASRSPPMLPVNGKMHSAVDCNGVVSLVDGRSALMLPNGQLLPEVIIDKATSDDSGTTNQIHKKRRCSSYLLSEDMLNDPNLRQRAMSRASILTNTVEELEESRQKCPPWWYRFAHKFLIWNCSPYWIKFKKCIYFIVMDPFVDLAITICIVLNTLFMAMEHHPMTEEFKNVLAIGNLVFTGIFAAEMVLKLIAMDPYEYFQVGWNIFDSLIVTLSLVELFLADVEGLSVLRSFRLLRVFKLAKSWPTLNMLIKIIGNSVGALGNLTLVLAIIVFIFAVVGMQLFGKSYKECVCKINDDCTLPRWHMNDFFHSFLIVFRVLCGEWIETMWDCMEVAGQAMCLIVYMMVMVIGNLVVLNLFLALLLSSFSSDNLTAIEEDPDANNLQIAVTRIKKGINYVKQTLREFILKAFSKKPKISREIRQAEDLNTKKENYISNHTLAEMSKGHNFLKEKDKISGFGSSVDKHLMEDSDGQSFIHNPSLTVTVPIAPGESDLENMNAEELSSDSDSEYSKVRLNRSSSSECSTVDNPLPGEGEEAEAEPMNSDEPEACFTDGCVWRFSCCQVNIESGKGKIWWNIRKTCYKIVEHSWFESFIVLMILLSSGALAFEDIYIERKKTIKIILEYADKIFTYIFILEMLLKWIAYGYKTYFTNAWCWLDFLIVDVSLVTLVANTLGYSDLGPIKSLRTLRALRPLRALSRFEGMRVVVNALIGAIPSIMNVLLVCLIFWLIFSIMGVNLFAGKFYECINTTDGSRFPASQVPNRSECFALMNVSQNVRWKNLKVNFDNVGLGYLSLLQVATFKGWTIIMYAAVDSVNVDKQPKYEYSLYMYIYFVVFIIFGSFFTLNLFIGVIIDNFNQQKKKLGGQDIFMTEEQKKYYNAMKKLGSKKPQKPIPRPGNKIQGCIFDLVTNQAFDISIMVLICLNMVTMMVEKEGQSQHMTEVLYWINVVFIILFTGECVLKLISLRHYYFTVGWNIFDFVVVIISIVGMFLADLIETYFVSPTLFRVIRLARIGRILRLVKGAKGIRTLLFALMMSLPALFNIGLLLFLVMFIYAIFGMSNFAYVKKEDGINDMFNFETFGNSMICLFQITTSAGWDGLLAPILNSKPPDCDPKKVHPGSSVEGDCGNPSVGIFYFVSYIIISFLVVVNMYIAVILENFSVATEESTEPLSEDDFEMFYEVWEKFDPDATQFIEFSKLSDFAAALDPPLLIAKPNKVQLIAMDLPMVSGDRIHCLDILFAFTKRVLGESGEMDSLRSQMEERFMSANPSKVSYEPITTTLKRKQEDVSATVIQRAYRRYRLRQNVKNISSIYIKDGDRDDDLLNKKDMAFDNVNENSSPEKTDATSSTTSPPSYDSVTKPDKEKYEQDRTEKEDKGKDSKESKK
# [4] = biological target: Sodium channel protein type 2 subunit alpha (Homo sapiens) (UniProt Q99250); experiment: Inhibition of human voltage-gated sodium channel 1.2-mediated current expressed in HEK293 cells at -60 to +10 mV holding poteinitial at 1 uM after 5 mins by patch clamp electrophysiology; assay type: cell-based
# Sodium channel protein type 2 subunit alpha (Homo sapiens), sequence (Q99250 whole entry, looked up, the tested form may be a part): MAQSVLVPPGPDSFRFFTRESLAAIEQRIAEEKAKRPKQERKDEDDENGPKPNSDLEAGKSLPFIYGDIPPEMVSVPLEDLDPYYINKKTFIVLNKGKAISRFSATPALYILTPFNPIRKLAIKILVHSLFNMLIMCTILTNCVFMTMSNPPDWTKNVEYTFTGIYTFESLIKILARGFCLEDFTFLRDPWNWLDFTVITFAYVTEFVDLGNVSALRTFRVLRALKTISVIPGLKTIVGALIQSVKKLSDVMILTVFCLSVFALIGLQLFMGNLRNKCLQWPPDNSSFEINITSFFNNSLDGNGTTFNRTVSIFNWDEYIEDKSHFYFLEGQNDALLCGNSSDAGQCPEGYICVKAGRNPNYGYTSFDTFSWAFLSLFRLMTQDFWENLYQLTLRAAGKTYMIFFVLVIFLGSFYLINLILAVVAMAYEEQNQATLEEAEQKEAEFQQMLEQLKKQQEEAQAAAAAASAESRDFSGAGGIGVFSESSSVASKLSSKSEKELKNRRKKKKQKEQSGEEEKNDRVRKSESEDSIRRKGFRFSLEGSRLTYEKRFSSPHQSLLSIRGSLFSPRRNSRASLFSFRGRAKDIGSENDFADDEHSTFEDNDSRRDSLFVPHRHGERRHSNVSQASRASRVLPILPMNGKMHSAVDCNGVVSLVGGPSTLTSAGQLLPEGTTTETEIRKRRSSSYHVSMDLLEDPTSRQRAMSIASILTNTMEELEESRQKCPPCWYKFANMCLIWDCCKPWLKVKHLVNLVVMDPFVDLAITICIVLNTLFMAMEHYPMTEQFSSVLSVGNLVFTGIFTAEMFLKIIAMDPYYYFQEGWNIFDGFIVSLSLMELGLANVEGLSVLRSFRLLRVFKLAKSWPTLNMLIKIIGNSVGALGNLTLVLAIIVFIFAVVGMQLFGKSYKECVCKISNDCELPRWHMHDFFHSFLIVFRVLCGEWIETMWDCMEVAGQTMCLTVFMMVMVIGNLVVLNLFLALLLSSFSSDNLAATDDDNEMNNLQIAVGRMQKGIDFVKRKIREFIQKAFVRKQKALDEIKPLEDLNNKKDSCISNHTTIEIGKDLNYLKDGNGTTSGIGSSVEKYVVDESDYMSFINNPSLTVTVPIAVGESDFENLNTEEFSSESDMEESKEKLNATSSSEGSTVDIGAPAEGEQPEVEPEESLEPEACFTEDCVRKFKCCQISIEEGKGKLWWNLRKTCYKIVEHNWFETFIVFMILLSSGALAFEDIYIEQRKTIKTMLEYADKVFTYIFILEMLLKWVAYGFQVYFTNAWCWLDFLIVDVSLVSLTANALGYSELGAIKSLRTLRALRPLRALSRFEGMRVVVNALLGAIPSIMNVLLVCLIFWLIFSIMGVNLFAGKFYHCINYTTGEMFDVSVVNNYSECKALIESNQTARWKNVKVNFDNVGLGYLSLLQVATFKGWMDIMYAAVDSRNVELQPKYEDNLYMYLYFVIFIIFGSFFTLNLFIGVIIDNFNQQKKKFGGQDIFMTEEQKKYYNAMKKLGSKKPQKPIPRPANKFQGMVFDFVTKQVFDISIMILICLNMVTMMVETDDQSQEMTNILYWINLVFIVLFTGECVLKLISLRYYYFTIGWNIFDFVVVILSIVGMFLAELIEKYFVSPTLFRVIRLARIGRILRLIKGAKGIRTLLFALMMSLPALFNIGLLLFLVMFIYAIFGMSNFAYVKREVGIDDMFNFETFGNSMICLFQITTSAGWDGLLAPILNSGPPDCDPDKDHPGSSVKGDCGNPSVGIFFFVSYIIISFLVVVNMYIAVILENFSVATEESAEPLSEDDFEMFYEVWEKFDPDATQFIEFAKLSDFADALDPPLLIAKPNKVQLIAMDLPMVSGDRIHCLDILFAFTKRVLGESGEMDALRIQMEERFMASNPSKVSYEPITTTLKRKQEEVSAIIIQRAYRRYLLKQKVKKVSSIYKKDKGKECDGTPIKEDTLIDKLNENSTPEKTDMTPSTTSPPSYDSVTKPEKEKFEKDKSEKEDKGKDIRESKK
# Summary of the method: (§5)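 Whole-cell patch clamp at 20–22 °C. Pipette solution CsCl/BAPTA/MgATP, pH 7.4; bath NaCl 130 mM, pH 7.4. ≥75% series resistance compensation; cells held at −100 mV for 5 min. Currents evoked by 25 ms steps from −60 to +10 mV every 15 s. Compound from 100 mM DMSO stock, perfused 5 min, then washout. Tonic block taken as peak current with drug versus drug-free.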
# [5] = biological target: Sodium channel protein type 2 subunit alpha (Homo sapiens) (UniProt Q99250); experiment: Reversible inhibition of human voltage-gated sodium channel 1.2-mediated current expressed in HEK293 cells at -60 to +10 mV holding poteinitial at 1 to 10 uM after 5 mins measured after drug washout by patch clamp electrophysiology; assay type: cell-based; summary of the method: as §5
# [6] = Cytotoxicity against human CWR22Rv1 cells assessed as cell death at 25 uM after 72 hrs by propidium iodide staining-based FACS analysis; assay type: functional, CWR22R; summary of the method: as §2
# hERG (KCNH2) [7] = biological target: T1, hERG (KCNH2); experiment: Displacement of [35S]MK-0499 from human ERG at 0.3 uM after >90 mins by scintillation counting; conditions: probe [35S]MK-0499; summary of the method: as §4
# hERG (KCNH2) [8] = biological target: T1, hERG (KCNH2); experiment: Displacement of [35S]MK-0499 from human ERG at 30 uM after >90 mins by scintillation counting; conditions: probe [35S]MK-0499; summary of the method: as §4
# [9] = biological target: Sodium channel protein type 2 subunit alpha (Homo sapiens) (UniProt Q99250); experiment: Inhibition of human voltage-gated sodium channel 1.2-mediated current expressed in HEK293 cells at -60 to +10 mV holding poteinitial at 10 uM after 5 mins by patch clamp electrophysiology; assay type: cell-based; summary of the method: as §5
# hERG (KCNH2) [10] = biological target: T1, hERG (KCNH2); experiment: Displacement of [35S]MK-0499 from human ERG at 3 uM after >90 mins by scintillation counting; conditions: probe [35S]MK-0499; summary of the method: as §4
# hERG (KCNH2) [11] = biological target: T1, hERG (KCNH2); experiment: Displacement of [35S]MK-0499 from human ERG at 10 uM after >90 mins by scintillation counting; conditions: probe [35S]MK-0499; summary of the method: as §4
# PC-3 [12] = experiment: Antitumor activity against human PC3 cells xenografted in athymic BALB/c nude mouse assessed as reduction in tumor volume at 10 mg/kg, ip qd administered every other day for 24 days; assay type: functional; parameters: scale not given: the % may be the effect or the level left; conditions: route intraperitoneal; summary of the method: as §3
# [13] = as §1; assay type: functional, CWR22R; summary of the method: as §2
SMILES,Activity (CWR22R),Activity (PC-3 [1]),"inhibition at […], 1 µM (hERG (KCNH2) [2])",IC50 [3],inhibition [4],inhibition [5],Activity [6],"inhibition at […], 0.3 µM (hERG (KCNH2) [7])","inhibition at […], 30 µM (hERG (KCNH2) [8])",inhibition [9],"inhibition at […], 3 µM (hERG (KCNH2) [10])","inhibition at […], 10 µM (hERG (KCNH2) [11])",Activity (PC-3 [12]),Activity [13]
CCCCCCCC(O)(C(N)=O)c1cccc(Cl)c1 (racemic),Active,Active,17%,1.81 µM,31.9%,Active,25%,15%,78%,87%,15%,51%,62%,–
CCCCCCC[C@](O)(C(N)=O)c1cccc(Cl)c1,–,Active,–,–,67.4%,Active,60%,–,–,94.3%,–,–,62%,25%
CCCCCCC[C@@](O)(C(N)=O)c1cccc(Cl)c1,Active,Active,–,–,34.9%,Active,40%,–,–,91.5%,–,–,62%,–

# From ChEMBL document CHEMBL1955838, “Asymmetric synthesis and evaluation of a hydroxyphenylamide voltage-gated sodium channel blocker in human prostate cancer xenografts” (Bioorg Med Chem, 2012)
